# Assays:
# A549 = assay: Antiproliferative activity against human A549 cells after 72 hrs by CCK-8 assay; type: functional, cell-based; details: A549, 72 h
# [1] = target: Transitional endoplasmic reticulum ATPase (Homo sapiens, UniProt P55072); assay: Inhibition of human p97 using ATP as substrate after 60 mins by ADP-Glo assay
# [2] = Tmax in Sprague-Dawley rat at 5 mg/kg, iv administered as single dose by LC-MS/MS analysis; type: ADME, organism-based; details: in vivo
# Method in brief: (§1)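 Male Sprague-Dawley rats received a single dose, iv by tail vein at 5 mg/kg or orally (ig) at 30 mg/kg. Vehicle was a solution of 40% PEG400, 10% castor oil, 5% EtOH and 45% buffered saline. Orbital sinus blood (0.1 mL) was taken into heparinized tubes at 2, 5, 15 and 30 min and at 1, 2, 4, 8 and 24 h, then centrifuged for plasma.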
# [3] = Intrinsic clearance in rat liver microsomes at 1 uM after 60 mins by LC-MS analysis; type: ADME, Microsome; details: 1 h
# [4] = Cmax in Sprague-Dawley rat at 5 mg/kg, iv administered as single dose by LC-MS/MS analysis; type: ADME, organism-based; set-up: dose 5 mg/kg, route intravenous; details: in vivo; method in brief: as §1
# [5] = Oral bioavailability in Sprague-Dawley rat at 30 mg/kg administered as single dose by LC-MS/MS analysis; type: ADME, organism-based; details: in vivo; method in brief: as §1
# [6] = Half life in rat liver microsomes at 1 uM after 60 mins by LC-MS analysis; type: ADME, Microsome
# [7] = Intrinsic clearance in human liver microsomes at 1 uM after 60 mins by LC-MS analysis; type: ADME, Microsome; details: 1 h
# [8] = MRT in Sprague-Dawley rat at 5 mg/kg, iv administered as single dose by LC-MS/MS analysis; type: ADME, organism-based; details: in vivo; method in brief: as §1
# [9] = AUC (0 to infinity) in Sprague-Dawley rat at 30 mg/kg, ig administered as single dose by LC-MS/MS analysis; type: ADME, organism-based; set-up: dose 30 mg/kg, route intragastric, time infinity; details: in vivo, po; method in brief: as §1
# [10] = Half life in Sprague-Dawley rat at 30 mg/kg, ig administered as single dose by LC-MS/MS analysis; type: ADME, organism-based; details: in vivo, po; method in brief: as §1
# [11] = AUC (0 to infinity) in Sprague-Dawley rat at 5 mg/kg, iv administered as single dose by LC-MS/MS analysis; type: ADME, organism-based; set-up: dose 5 mg/kg, route intravenous, time infinity; details: in vivo; method in brief: as §1
# [12] = AUC (0 to t) in Sprague-Dawley rat at 5 mg/kg, iv administered as single dose by LC-MS/MS analysis; type: ADME, organism-based; details: in vivo; method in brief: as §1
# [13] = Intrinsic clearance in dog liver microsomes at 1 uM after 60 mins by LC-MS analysis; type: ADME, Canis lupus familiaris, Microsome; details: 1 h
# [14] = MRT in Sprague-Dawley rat at 30 mg/kg, ig administered as single dose by LC-MS/MS analysis; type: ADME, organism-based; details: in vivo, po; method in brief: as §1
# [15] = Intrinsic clearance in mouse liver microsomes at 1 uM after 60 mins by LC-MS analysis; type: ADME, Microsome; details: 1 h
# [16] = Cmax in Sprague-Dawley rat at 30 mg/kg, ig administered as single dose by LC-MS/MS analysis; type: ADME, organism-based; set-up: dose 30 mg/kg, route intragastric; details: in vivo, po; method in brief: as §1
# [17] = AUC (0 to t) in Sprague-Dawley rat at 30 mg/kg, ig administered as single dose by LC-MS/MS analysis; type: ADME, organism-based; details: in vivo, po; method in brief: as §1
# [18] = Half life in dog liver microsomes at 1 uM after 60 mins by LC-MS analysis; type: ADME, Canis lupus familiaris, Microsome
# [19] = Half life in mouse liver microsomes at 1 uM after 60 mins by LC-MS analysis; type: ADME, Microsome
# [20] = Half life in Sprague-Dawley rat at 5 mg/kg, iv administered as single dose by LC-MS/MS analysis; type: ADME, organism-based; details: in vivo; method in brief: as §1
# [21] = Intrinsic clearance in monkey liver microsomes at 1 uM after 60 mins by LC-MS analysis; type: ADME, Macaca mulatta, Microsome; details: rhesus monkey, 1 h
# [22] = Half life in human liver microsomes at 1 uM after 60 mins by LC-MS analysis; type: ADME, Microsome
# [23] = Half life in monkey liver microsomes at 1 uM after 60 mins by LC-MS analysis; type: ADME, Macaca mulatta, Microsome; details: rhesus monkey
# [24] = Tmax in Sprague-Dawley rat at 30 mg/kg, ig administered as single dose by LC-MS/MS analysis; type: ADME, organism-based; details: in vivo, po; method in brief: as §1
# Transitional endoplasmic reticulum ATPase, sequence (P55072 whole entry): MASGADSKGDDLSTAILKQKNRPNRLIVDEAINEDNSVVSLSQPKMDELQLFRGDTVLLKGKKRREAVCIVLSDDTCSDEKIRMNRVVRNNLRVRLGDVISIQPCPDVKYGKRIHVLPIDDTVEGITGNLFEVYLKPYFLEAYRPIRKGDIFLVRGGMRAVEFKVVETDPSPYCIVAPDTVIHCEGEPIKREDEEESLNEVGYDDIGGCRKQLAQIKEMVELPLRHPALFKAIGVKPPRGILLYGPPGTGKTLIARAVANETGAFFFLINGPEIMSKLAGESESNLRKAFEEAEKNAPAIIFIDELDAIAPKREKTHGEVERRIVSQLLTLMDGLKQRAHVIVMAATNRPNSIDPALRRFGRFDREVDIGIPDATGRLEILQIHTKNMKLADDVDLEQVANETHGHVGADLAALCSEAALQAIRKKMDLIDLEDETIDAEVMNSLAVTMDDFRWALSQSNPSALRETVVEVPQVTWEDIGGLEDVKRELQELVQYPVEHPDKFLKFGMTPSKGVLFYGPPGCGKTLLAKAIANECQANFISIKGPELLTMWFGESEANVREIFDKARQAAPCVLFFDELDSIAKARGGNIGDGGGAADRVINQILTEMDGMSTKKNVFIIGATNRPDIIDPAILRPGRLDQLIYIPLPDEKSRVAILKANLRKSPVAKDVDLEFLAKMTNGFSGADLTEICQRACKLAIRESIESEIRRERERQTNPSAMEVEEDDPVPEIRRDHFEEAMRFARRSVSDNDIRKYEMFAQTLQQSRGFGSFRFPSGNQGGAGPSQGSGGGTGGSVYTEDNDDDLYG
structure (smiles),measurement,setting,value
Cc1cc2c(C(N)=O)cccc2n1-c1nc2c(c(NCc3ccccc3)n1)CCCCC2,IC50,A549,2600 nM
same,IC50,[1]; read-out: IC50,82.8 nM
C=CC(=O)Nc1cccc2c1cc(C)n2-c1nc2c(c(NCc3cccc4ccccc34)n1)COCC2,IC50,[1],Not Active
Cc1cc2c(C(N)=O)cccc2n1-c1nc2c(c(NCCN3CCOCC3)n1)COCC2,IC50,[1],Not Active
C=CC(=O)Nc1cccc2c1cc(C)n2-c1nc2c(c(NCc3ccccc3)n1)COCC2,IC50,A549,4600 nM
same,IC50,[1]; read-out: IC50,58.3 nM
Cc1cc2c(NC(=O)/C=C/c3ccccc3)cccc2n1-c1nc2c(c(NCc3ccccc3)n1)COCC2,IC50,[1]; read-out: IC50,447 nM
Cc1cc2c(NS(=O)(=O)c3ccccc3)cccc2n1-c1nc2c(c(NCc3ccccc3)n1)COCC2,IC50,[1]; read-out: IC50,135 nM
C=CC(=O)Nc1cccc2c1cc(C)n2-c1nc2c(c(NCC3CC3)n1)COCC2,IC50,[1],Not Active
Cc1cc2c(NC(=O)CCl)cccc2n1-c1nc2c(c(NCc3ccccc3)n1)COCC2,IC50,[1]; read-out: IC50,308 nM
Cc1cc2c(NS(C)(=O)=O)cccc2n1-c1nc2c(c(NCc3ccccc3)n1)COCC2,Tmax,[2],3 min
same,CLint,[3],149 mL/min/kg
same,Cmax,[4],3380 ng/mL
same,bioavailability,[5],4.2%
same,half-life at 1 µM,[6],16.8 min
same,CLint,[7],29.5 mL/min/kg
same,MRT,[8],271 min
same,AUC(0-inf),[9],2560 ng·h/mL
same,half-life,[10],274 min
same,IC50,A549,1600 nM
same,AUC(0-inf),[11],7420 ng·h/mL
same,AUC(0-t),[12],6950 ng·h/mL
same,CLint,[13],55 mL/min/kg
same,MRT,[14],425 min
same,CLint,[15],114 mL/min/kg
same,Cmax,[16],191 ng/mL
same,AUC(0-t),[17],1770 ng·h/mL
same,half-life at 1 µM,[18],36.3 min
same,half-life at 1 µM,[19],47.8 min
same,half-life,[20],218 min
same,CLint,[21],152 mL/min/kg
same,half-life at 1 µM,[22],42.3 min
same,IC50,[1]; read-out: IC50,36.4 nM
same,half-life at 1 µM,[23],12.3 min
same,Tmax,[24],160 min
Cc1cc2c(NS(=O)(=O)C(F)(F)F)cccc2n1-c1nc2c(c(NCc3ccccc3)n1)COCC2,IC50,[1]; read-out: IC50,101 nM
Cc1cc2c(NC(=O)CN3CCCC3)cccc2n1-c1nc2c(c(NCc3ccccc3)n1)COCC2,IC50,[1]; read-out: IC50,449 nM
Cc1cc2c(C(N)=O)cccc2n1-c1nccc(NCc2ccccc2)n1,IC50,[1]; read-out: IC50,161 nM
Cc1cc2c(C(N)=S)cccc2n1-c1nc2c(c(NCc3ccccc3)n1)COCC2,IC50,[1]; read-out: IC50,193 nM
Cc1cc2c(NS(=O)(=O)C3CC3)cccc2n1-c1nc2c(c(NCc3ccccc3)n1)COCC2,IC50,A549,2100 nM
same,IC50,[1]; read-out: IC50,34.6 nM
Cc1cc2c(C(N)=O)cccc2n1-c1nc2c(c(NCc3ccccc3)n1)CCCCCC2,IC50,[1]; read-out: IC50,120 nM
CC(=O)Nc1cccc2c1cc(C)n2-c1nc2c(c(NCc3ccccc3)n1)COCC2,IC50,[1]; read-out: IC50,129 nM
C=CC(=O)Nc1cccc2c1cc(C)n2-c1nc2c(c(NCc3ccncc3)n1)COCC2,IC50,[1]; read-out: IC50,5100 nM
Cc1cc2c(C(N)=O)cccc2n1-c1nc2c(c(NCc3ccncc3)n1)COCC2,IC50,[1],Not Active
Cc1cc2c(C(N)=O)cccc2n1-c1nc2c(c(NCc3ccccc3)n1)COCC2 [CB-5083],CLint,[3],146 mL/min/kg
same,half-life at 1 µM,[6],17 min
same,CLint,[7],48.4 mL/min/kg
same,CLint,[13],54.7 mL/min/kg
same,CLint,[15],38.6 mL/min/kg
same,half-life at 1 µM,[18],36.5 min
same,half-life at 1 µM,[19],141 min
same,CLint,[21],127 mL/min/kg
same,half-life at 1 µM,[22],25.8 min
same,half-life at 1 µM,[23],14.7 min
CC(=O)Nc1cccc2c1ccn2-c1nc2c(c(NCc3ccccc3)n1)COCC2,IC50,[1]; read-out: IC50,922 nM
NC(=O)c1cccc(Nc2nc3c(c(NCc4ccccc4)n2)COCC3)c1,IC50,[1],Not Active
Cc1cc2c(C(N)=O)cccc2n1-c1nc2c(c(NCC3CC3)n1)COCC2,IC50,[1],Not Active
Cc1cc2c(NC(=O)/C=C/CN(C)C)cccc2n1-c1nc2c(c(NCc3ccccc3)n1)COCC2,IC50,[1]; read-out: IC50,387 nM

# Source: ChEMBL document CHEMBL4330115, “Discovery of a new class of valosine containing protein (VCP/P97) inhibitors for the treatment of non-small cell lung cancer” (Bioorg Med Chem, 2019)
